# Square brackets hold non-standard residues; d marks the D form. Peptide text beside a SMILES is read from it. pS = N[C@@H](COP(=O)(O)O)C(=O)O
# Legend:
# [1] = system: PDE8A–14-3-3ζ interaction; assay: Co-immunoprecipitation of PDE8A with HA-14-3-3ζ in treated HEK293T cells; format: cell-based, human; details: for change of PDE8A–14-3-3ζ interaction, PKC activator/inhibitor: 1 μM, Fig. 3B
# 14-3-3ζ protein = biological target: T1, 14-3-3ζ protein (Homo sapiens, UniProt P63104); assay: 31P NMR titration of KA14P with 14-3-3ζ protein; format: binding
# T1 sequence (P63104 1-245): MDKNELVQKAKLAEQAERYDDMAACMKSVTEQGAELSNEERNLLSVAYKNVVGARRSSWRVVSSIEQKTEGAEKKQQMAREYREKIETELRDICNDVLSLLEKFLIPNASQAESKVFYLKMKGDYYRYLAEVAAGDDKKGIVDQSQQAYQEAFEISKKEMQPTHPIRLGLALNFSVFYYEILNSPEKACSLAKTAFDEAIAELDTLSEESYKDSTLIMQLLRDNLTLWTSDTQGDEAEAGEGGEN
# Method in brief: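 Human 14-3-3ζ expressed from pQE30 in E. coli M15 (0.5 mM IPTG, 3 h, 37 °C), Ni-NTA purified, and stored in 10 mM phosphate pH 6.1 with 50 mM NaCl. Peptide held at 500 μM. Spectra taken with 512 scans, 16 dummy scans and a 10 s recycle delay. A 20 Hz exponential line broadening was applied before Fourier transformation.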
# 14-3-3ζ = 14-3-3ζ (UniProt P63104); assay: co-IP, anti-HA IP, Myc/FLAG blot; details: reference: wild type PDE8A; sites S359
# [2] = biological target: KA14P (phosphorylated PDE8A peptide) (human); assay: NMR titration
# PDE8A = details: background statement; ref not stated; cited from earlier work
# [3] = system: DN-PDE8A (D726A)–14-3-3ζ interaction; assay: Co-immunoprecipitation of DN-PDE8A with HA-14-3-3ζ in treated HEK293T cells; format: cell-based, human; details: forskolin 100 μM, 15 min; Fig. 3D
# [4] = system: D726A PDE8A mutant (DN-PDE8A); details: cited from earlier work
molecule,measurement,setting,value
"CCCCCCCCCCCCCC(=O)O[C@@H]1[C@@H](C)[C@@]2(O)[C@@H](C=C(CO)C[C@]3(O)C(=O)C(C)=C[C@@H]23)[C@@H]2C(C)(C)[C@]12OC(C)=O [PMA, phorbol 12-myristate 13-acetate]","change of PDE8A–14-3-3ζ interaction, PKC activator/inhibitor",[1]; 15 min,no change of interaction
CC(C)C[C@H](NC(=O)[C@H](COP(=O)(O)O)NC(=O)CNC(=O)[C@H](CCCCN)NC(=O)[C@H](CCCNC(=N)N)NC(=O)[C@H](CCCNC(=N)N)NC(=O)[C@H](CC(=O)O)NC(=O)[C@@H](N)CCCCN)C(=O)N[C@@H](CC(=O)O)C(=O)N[C@H](C(=O)N[C@@H](CCCCN)C(=O)N[C@@H](C)C(=O)N[C@H](C(=O)N[C@@H](C)C(=O)O)C(C)C)C(C)C [KA14P] (H-KDRRKG[pS]LDVKAVA-OH),Kd,14-3-3ζ protein,11.3 ± 0.18 µM
O=S(=O)(NCCNC/C=C/c1ccc(Br)cc1)c1cccc2cnccc12 [H89],"association of PDE8A and 14-3-3ζ, PKA inhibitor","[1]; 100 μM, 15 min pretreatment, then forskolin 100 μM, 15 min, anti-HA IP, Fig. 3A",association decreased
PDE8A (phosphodiesterase 8A) (from UniProt O60658) S359A,binding against the reference,14-3-3ζ,lost
COc1ccc(Cl)c(Nc2nc3ccccc3nc2NS(=O)(=O)c2cccc(NC(=O)C(C)(C)N)c2)c1 [pilaralisib],"PDE8A–14-3-3ζ interaction, inhibitor of PI3K","[1]; 100 μM, 30 min, Fig. 3C",remained unchanged
purified recombinant 14-3-3ζ (from UniProt P63104 1-245) (natural protein),Kd,[2],11.3 µM
insulin: human insulin; activator of PI3K,"PDE8A–14-3-3ζ interaction, activator of PI3K","[1]; 200 μM, 30 min, Fig. 3C",remained unchanged
"CC(C)Cn1c(=O)n(C)c(=O)c2[nH]cnc21 [IBMX, 3-isobutyl-1-methylxanthine]",sensitivity of PDE8A to inhibitor,PDE8A,insensitive
C=C[C@@]1(C)CC(=O)[C@]2(O)[C@@]3(C)[C@@H](O)CCC(C)(C)[C@@H]3[C@H](O)[C@H](OC(C)=O)[C@@]2(C)O1 [forskolin],interaction of DN-PDE8A with 14-3-3ζ,[3],increased further
same,phosphorylation of DN-PDE8A by PKA following treatment,[4],rapidly phosphorylated
same,"association of PDE8A and 14-3-3ζ, PKA activator","[1]; 100 μM, 15 min, serum-free, anti-HA IP, at least three repeats, Fig. 3A",increased association
CN(C)CCCn1cc(C2=C(c3c[nH]c4ccccc34)C(=O)NC2=O)c2ccccc21 [GX109203X],"change of PDE8A–14-3-3ζ interaction, PKC activator/inhibitor",[1]; 15 min,no change of interaction
